SUMO HTRF inh = SUMOylation inhibition | HTRF SUMOylation assay, SAE1/SAE2 + UBC9, in vitro | 0.36% of 290,000 active | inhibition, % at 35 µM | AID 2006; in the data active = inhibition above about 50%, passing the limit was not always enough
Target sequence (P63279 whole entry, looked up): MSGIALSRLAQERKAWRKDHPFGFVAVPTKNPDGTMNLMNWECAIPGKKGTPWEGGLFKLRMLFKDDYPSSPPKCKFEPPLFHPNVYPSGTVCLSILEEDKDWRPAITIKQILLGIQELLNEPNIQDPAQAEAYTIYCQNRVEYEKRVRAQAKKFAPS
p47phox inh = blocks human p47phox regulatory protein of NADPH oxidases; P14598; p47phox/p22phox peptide binding, fluorescence polarization, 2 h; inhibition, % at 24.7 µM; 0.53% of 220,000 active; AID 1274
Target sequence (P14598 whole entry, looked up): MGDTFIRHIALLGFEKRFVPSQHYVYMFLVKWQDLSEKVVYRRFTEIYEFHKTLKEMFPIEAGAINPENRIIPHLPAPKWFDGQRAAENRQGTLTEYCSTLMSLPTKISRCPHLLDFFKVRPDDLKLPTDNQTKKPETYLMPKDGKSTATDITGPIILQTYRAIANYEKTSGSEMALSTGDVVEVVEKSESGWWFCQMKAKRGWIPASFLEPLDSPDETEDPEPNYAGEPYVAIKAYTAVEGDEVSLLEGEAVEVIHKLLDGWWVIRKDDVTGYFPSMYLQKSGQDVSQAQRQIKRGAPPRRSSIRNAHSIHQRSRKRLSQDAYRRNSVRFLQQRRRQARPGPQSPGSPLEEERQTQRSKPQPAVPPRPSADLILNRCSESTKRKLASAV
14-3-3 Bad inh = disrupts binding of bovine 14-3-3 zeta to phospho-Bad peptide. P63103. TR-FRET 14-3-3zeta/Dy647-pBad peptide displacement, 1 h. inhibition, % at 21.7 µM. 0.71% of 220,000 active. AID 781;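 active = inhibition above about 70%, limit read from the data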
Tb MetRS inh = blocks T. brucei methionyl-tRNA synthetase activity; purified T. brucei MetRS, ATP depletion, Kinase-Glo luminescence; inhibition, % at 11.9 µM; 0.4% of 360,000 active;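 active = inhibition above a per-plate cutoff of the control wells' mean inhibition plus 3 SD, cut at about 5.5% in these data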
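Test system: purified T. brucei MetRS enzyme. Also added: ATP, methionine and E. coli bulk tRNA substrates. Compound: 11.9 µM single point. Schedule: 15 min enzyme-compound preincubation, 2 h reaction, 10 min detection, 25 °C. Signal: luciferase luminescence of residual ATP, Kinase-Glo. Evaluation: percent inhibition versus plate control medians. Controls: DMSO wells, low control.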
p97 inhibitor = human p97 ATPase inhibition; 0.42% of 220,000 active; P55072; inhibition, % at 8 µM; recombinant p97 ATPase, Kinase-Glo ATP luminescence, 3 h; in the data active = inhibition above about 15%
eIF4E-4G inh = inhibitors of eIF4E and eIF4G interaction in translation initiation. TR-FRET eIF4E-eIF4GI(517-606) binding, 2 h. inhibition, % at 21.7 µM. 0.37% of 220,000 active
Hits are given with their value; . = inactive; / = no result given; + = active, no number; ! = a repeat was not active; [ ] = another dose, or the depositor's remark. Most compounds without a hit are left out; they make up all but 1.6% or so of the library.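 The calls were made as follows, unless noted: active = inhibition above about 30% (limit read from the data); inactive = the rest.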

SMILES | SUMO HTRF inh | p47phox inh | 14-3-3 Bad inh | Tb MetRS inh | p97 inhibitor | eIF4E-4G inh
CCCC(c1nnnn1Cc1ccc(OC)cc1)N1CCN(c2ccccc2OC)CC1 (centres undefined) | . | . | . | . | . | .
CN1c2ccccc2Oc2nnc(Cl)cc21 | . | . | . | . | . | .
COc1cc(OC)cc(-c2c(Sc3ccccc3)c3cc(-c4ccc(SC)cc4)ccc3n2C)c1 | / | / | / | . | / | /
CC1CCN(CCCCOc2ccccc2-c2ccccc2)CC1 | . | . | . | . | . | .
Cc1oc2c(c1C(=O)c1ccc(Cl)cc1)C(=O)C(=O)c1ccccc1-2 | 71 | . | . | . | . | .
COc1ccc(C(C)=O)cc1CSc1nnc(Nc2ccccc2)s1 | . | . | . | . | . | .
CSc1ccccc1NC(=O)CN(C)CC(=O)NCc1ccccc1 | . | . | . | . | . | .
Cc1cccc(NC(=O)c2c(O)c3cccc4c3n(c2=O)CC4)c1 | / | / | / | / | . | /
COc1cccc(/C=N/Nc2ncnc3c2[nH]c2ccc(C)cc23)c1OC | . | . | 88.0 | . | . | .
COCCN1Cc2cccc(C(=O)Nc3ccc(S(=O)(=O)N4CCCCCC4)cc3)c2C1=O | . | . | . | . | . | .
O=C(O)c1ccc2c(c1)C(=O)N(c1cccc(-c3nc4ccccc4s3)c1)C2=O | 70 | . | . | . | . | 46
Cc1c2cc(O)c(=O)cc-2oc2cc(O)c(O)cc12 | 92! | . | 93 | . | 29 | 35![fluorescence artefact?]
O=C(COC(=O)c1ccc2ncsc2c1)Nc1cc(Cl)ccc1F | / | / | / | . | / | /
CN(C)NC(=S)NC1CC2CCC1C2 (centres undefined) | . | . | . | . | . | 90
Cc1ccc(S(=O)(=O)N2CCN(C(C)C(=O)Nc3ccccc3-c3ccccc3)CC2)cc1 (centres undefined) | . | . | . | . | . | 32[fluorescence artefact?]
Nc1ncc(-c2ccc([N+](=O)[O-])cc2)cn1 | . | 78 | . | . | . | .
CCOc1ccc(-n2c(SCC(=O)N3CCc4ccccc43)nnc2-c2c[nH]c3ccccc23)cc1 | . | 48 | 93 | . | . | .
COc1cccc(C(=O)NCCN2CCC(n3c(=O)[nH]c4ccccc43)CC2)c1 | / | / | / | . | / | /
O=C(CC1SC(=Nc2ccccc2)N(CCO)C1=O)Nc1ccccc1 (centres undefined) | . | . | . | . | . | .
O=C(O)c1ccc2c(c1)C1C=CCC1C(c1cc3c(cc1Br)OCO3)N2 (centres undefined) | . | . | . | . | . | .
Nc1ccccc1-c1nnc(SCc2ccccc2F)[nH]c1=O | . | . | . | . | . | 33[fluorescence artefact?]
CC1=C(C(=O)N(C(C)C)C(C)C)CC(CC(=O)NCc2cccc3ccccc23)C(=O)N1Cc1ccccc1 (centres undefined) | / | / | / | . | / | /
COCCN1C(=O)Cc2c1nc(N)c1c(N)nc(N3CCN(c4ccc(F)cc4)CC3)c(C#N)c21 | 93 | . | . | . | . | .
O=S(=O)(c1cccs1)N1CCN(CC(O)COc2cccc(Br)c2)CC1 (centres undefined) | . | . | . | . | . | .
O=C(O)c1cc(-c2ccc(O)cc2)on1 | . | . | 79.3 | . | . | .
SMILES | SUMO HTRF inh | p47phox inh | 14-3-3 Bad inh | Tb MetRS inh | p97 inhibitor | eIF4E-4G inh
C#CCOCCOCCOCCNc1nc(N2CCN(C(=O)C(CCC(=O)O)n3cc(C(N)CC(C)C)nn3)CC2)nc(N2CCN(C(=O)C(Cc3cc4ccccc4[nH]3)n3cc(C(N)Cc4ccc(O)cc4)nn3)CC2)n1 (centres undefined) | . | . | . | / | . | .
COC(=O)[C@]12CCCCC=C1N(Cc1ccccc1)C(=O)[C@H](CC(=O)NCc1ccccc1)C2 | / | / | / | . | / | /
O=C(COc1ccc(F)cc1)Nc1ccccc1N1CCOCC1 | / | / | / | . | / | /
CCCC(=O)N1CCCC(C(=O)c2cccc(OC(C)C)c2)C1 (centres undefined) | / | / | / | . | / | /
CCOC(=O)c1nc2sc3c(c2c(=O)[nH]1)CCCC3 | . | . | . | . | . | .
COc1ccc(C(=O)NCc2ccccn2)cc1 | . | . | . | . | . | .
CCN(CC)C(=O)c1sc2nc(-c3ccncc3)[nH]c(=O)c2c1C | 52 | . | . | . | . | .
Oc1ccccc1CNc1cccc2cccnc12 | 76 | . | . | . | . | .
Cc1nc2ccc(NC3=NCCCCC3)cc2s1 | . | . | 79 | . | . | .
CCCCCCCCn1ccc(=N)cc1 | . | . | . | . | . | .
CC(C(=O)O)n1nc2ccccc2n1 (centres undefined) | . | . | 71 | . | . | .
CSc1[nH]c(=O)c(C(=O)O)cc1C#N | . | . | 70.6 | . | . | .
O=C1C(=Cc2cccn2-c2ccccc2)C(=O)c2ccccc21 | . | 33 | 82[fluorescence artefact?] | . | . | .
COc1ccc2nc(-c3ccco3)c(-c3ccco3)nc2c1 | 71 | . | . | . | . | .
CCN(CC)S(=O)(=O)c1ccc(NC(=O)c2cccc3c2C(=O)N(CCOC)C3)cc1 | . | . | 84.1[fluorescence artefact?] | . | . | .
COc1ccc2oc(=O)c(C(=O)NCC3CCCO3)cc2c1 (centres undefined) | 51.6 | . | . | . | . | .
CCN(c1ccccc1)c1cc2ccccc2c(=O)[nH]1 | 61 | / | / | . | / | /
C=CCn1c(SCC(=O)c2ccc(O)c(O)c2)nnc1-c1cccc(OC)c1 | / | / | / | . | / | /
CCn1c(SCC(=O)NC2CC2)nnc1-c1ccc(F)cc1 | . | / | / | . | / | /
O=C(O)c1cccc(-n2cccc2/C=C2/NC(=O)N(c3cccc(Cl)c3)C2=O)c1 | . | . | . | . | . | .
CCCN(C(=O)c1cn(-c2ccccc2)nc1-c1ccc(OC)cc1)C1CCS(=O)(=O)C1 (centres undefined) | / | / | / | . | / | /
COCCn1nnnc1C(c1ccc(Cl)cc1)N1CCN(C(=O)c2ccco2)CC1 (centres undefined) | . | / | / | . | / | /
CCCC(=O)NC(c1ccc(Cl)cc1)c1ccc2cccnc2c1O (centres undefined) | . | / | / | . | / | /
COc1ccc2nc(/N=C/c3c(C)[nH]n(-c4ccc(C)cc4)c3=O)sc2c1 | . | 34 | . | . | . | .
CCOC(=O)C1C(=O)CC(=O)CC1CC(C)SCC (centres undefined) | . | 79 | . | . | . | .
SMILES | SUMO HTRF inh | p47phox inh | 14-3-3 Bad inh | Tb MetRS inh | p97 inhibitor | eIF4E-4G inh
O=c1oc2ccccc2c(O)c1/C=N/c1ncccn1 | . | / | / | . | / | /
c1ccc(-c2nc(-c3ccncc3)n[nH]2)nc1 | . | . | . | . | . | 54
CCCCOc1ccc(-c2nc(-c3cccnc3)no2)cc1 | . | . | 160[fluorescence artefact?] | . | . | .
CCOc1ccc(S(=O)(=O)N2CCC(C(=O)NCc3ccncc3)CC2)cc1C | . | / | / | . | / | /
Cc1ccc(C(=O)Nc2nc(-c3ccco3)c(-c3ccco3)s2)o1 | / | / | / | . | / | /
COCCCn1c(C(=O)N2CCOCC2)cc2c(=O)n3ccccc3nc21 | 52 | / | / | . | / | /
Cc1ccccc1CNS(=O)(=O)c1c(C)[nH]c(C)c1C(=O)N1CCCCC1 | . | / | / | . | / | /
CCOc1ccc(-c2nc(=S)[nH][nH]2)cc1 | . | . | . | . | . | 52
CC1CCCC(NC(=O)COC(=O)c2n[nH]c3ccccc23)C1C (centres undefined) | / | / | / | . | / | /
